The values that follow come from ChEMBL document CHEMBL1129071, “Probes for narcotic receptor-mediated phenomena. 21. Novel derivatives of 3-(1,2,3,4,5,11-hexahydro-3-methyl-2,6-methano-6H-azocino[4,5-b]indol- 6-yl)-phenols with improved delta opioid receptor selectivity” (J Med Chem, 1996).

In test [1] the target is Delta-type opioid receptor (Mus musculus, UniProt P32300). In words: Agonistic activity towards Opioid receptor delta 1 as inhibitory activity towards electrically stimulated mouse vas deferens. In kind it is functional, tissue-based. The essentials:
(§1)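 Electrically stimulated smooth muscle bioassay. Guinea pig ileum longitudinal muscle-myenteric plexus strips come from male Hartley guinea pigs (250–500 g); vas deferens from male ICR mice (25–40 g). Tissues sit in 37 °C oxygenated Krebs bicarbonate (Mg-free for MVD) at 1 g tension (0.5 g MVD). Stimulation is 0.1 Hz, 0.4 ms pulses (2 ms MVD), supramaximal voltage.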

Test [2] has as its target Delta-type opioid receptor (Rattus norvegicus, UniProt P33533). Description: Inhibition of [3H]- DADLE binding to Rat brain Opioid receptor delta 1.
The target in test [3] is T1, Mu-type opioid receptor (Rattus norvegicus, UniProt P33535). Description: Compound was evaluated for Inhibition of Radio Ligand binding of [3H]- DAMGO at Rat brain Opioid receptor mu 1 binding site. The essentials:
(§2)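 Rat brain membranes labeled with [3H]DAMGO (1–3 nM), incubated 4 h at 25 °C in 50 mM Tris-HCl pH 7.4 with protease inhibitor cocktail. Nonspecific binding defined by 20 µM levallorphan. Displacement uses 8–10 test concentrations, run twice, diluted in 10 mM Tris pH 7.4 with 1 mg/mL BSA from 1 mM stocks containing 10% DMSO. IC50 and slope factor from curve fitting.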

For test [4], the target named is Mu-type opioid receptor (Cavia porcellus, UniProt P97266). Description: Agonistic activity for Opioid receptor mu 1 as inhibitory activity towards electrically stimulated guinea pig ileum. In kind it is functional, tissue-based. The essentials:
as §1

Test [5] in a line: Relative affinity for mouse vas deferens (delta receptor) and guinea pig ileum (mu receptor). The class given is tissue-based. The essentials:
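GPI/MVD IC50 ratio from the electrically stimulated guinea pig ileum and mouse vas deferens bioassays. Both tissues are stimulated at 0.1 Hz and supramaximal voltage, with cumulative agonist dosing.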

Test [6] concerns the target T1, Mu-type opioid receptor. Description: Inhibition of [3H]- DAMGO binding to Rat brain Opioid receptor mu 1. A digest of the protocol: as §2
The target of test [7] is Mu-type opioid receptor (Cavia porcellus) (UniProt P97266). Description: Agonistic activity (30 uM) towards mu opioid receptor was determined by evaluating the inhibitory activity towards electrically stimulated guinea pig ileum. In kind it is functional, tissue-based. A digest of the protocol: as §1
Sequence of Mu-type opioid receptor (Cavia porcellus) (P97266 whole entry): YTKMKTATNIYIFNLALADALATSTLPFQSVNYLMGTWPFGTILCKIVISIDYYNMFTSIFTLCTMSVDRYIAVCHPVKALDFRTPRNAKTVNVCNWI
Test [8] addresses Kappa-type opioid receptor (Cavia porcellus, UniProt P41144). In words: Inhibition of [3H]- U69,593 binding to Guinea pig Opioid receptor kappa 1.
Test [9] in a line: Relative affinity for […] opioid receptors.
In test [10] the target is Delta-type opioid receptor (Mus musculus) (UniProt P32300). Description: Agonistic activity towards Opioid receptor delta 1 was determined by evaluating the inhibitory activity towards electrically stimulated mouse vas deferens. The class given is functional, tissue-based. The note with it: concentration not given here. The essentials: as §1
Sequence of Delta-type opioid receptor (Mus musculus) (P32300 whole entry): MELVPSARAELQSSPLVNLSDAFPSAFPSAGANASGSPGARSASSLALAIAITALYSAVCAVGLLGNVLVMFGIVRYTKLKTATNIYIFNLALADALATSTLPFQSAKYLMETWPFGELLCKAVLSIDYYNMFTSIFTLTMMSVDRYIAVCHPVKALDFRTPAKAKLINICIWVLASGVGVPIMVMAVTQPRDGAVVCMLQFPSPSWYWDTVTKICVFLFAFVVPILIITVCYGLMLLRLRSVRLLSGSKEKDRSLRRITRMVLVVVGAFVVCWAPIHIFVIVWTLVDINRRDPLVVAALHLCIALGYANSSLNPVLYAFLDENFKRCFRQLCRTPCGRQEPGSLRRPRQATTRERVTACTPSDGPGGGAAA

Each structure is given as a SMILES string.

Sequence of Delta-type opioid receptor (Mus musculus, UniProt P32300) (P32300 whole entry): as above
Sequence of Mu-type opioid receptor (Cavia porcellus, UniProt P97266) (P97266 whole entry): as the sequence (P97266 whole entry) above
T1 sequence (P33535 whole entry): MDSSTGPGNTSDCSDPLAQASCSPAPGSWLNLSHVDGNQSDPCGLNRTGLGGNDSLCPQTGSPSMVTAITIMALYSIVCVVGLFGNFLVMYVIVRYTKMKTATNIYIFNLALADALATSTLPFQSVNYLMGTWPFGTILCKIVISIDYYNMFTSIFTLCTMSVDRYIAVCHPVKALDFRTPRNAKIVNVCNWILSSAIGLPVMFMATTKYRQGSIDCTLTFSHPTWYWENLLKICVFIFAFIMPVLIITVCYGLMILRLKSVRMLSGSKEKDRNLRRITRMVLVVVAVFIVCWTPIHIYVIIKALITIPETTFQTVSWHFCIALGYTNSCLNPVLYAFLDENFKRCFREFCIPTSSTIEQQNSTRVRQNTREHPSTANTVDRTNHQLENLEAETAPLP
Sequence of Kappa-type opioid receptor (P41144 whole entry): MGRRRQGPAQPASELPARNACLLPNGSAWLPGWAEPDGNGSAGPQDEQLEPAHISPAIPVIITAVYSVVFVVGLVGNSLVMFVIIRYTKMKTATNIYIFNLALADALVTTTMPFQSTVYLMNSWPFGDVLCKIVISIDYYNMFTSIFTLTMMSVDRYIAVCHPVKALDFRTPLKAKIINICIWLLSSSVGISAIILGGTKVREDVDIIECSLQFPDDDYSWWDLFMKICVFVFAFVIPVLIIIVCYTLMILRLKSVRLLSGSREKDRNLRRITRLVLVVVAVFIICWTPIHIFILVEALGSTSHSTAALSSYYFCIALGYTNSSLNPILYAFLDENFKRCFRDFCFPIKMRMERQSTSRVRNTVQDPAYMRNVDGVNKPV
Sequence of Delta-type opioid receptor (Rattus norvegicus, UniProt P33533) (P33533 whole entry): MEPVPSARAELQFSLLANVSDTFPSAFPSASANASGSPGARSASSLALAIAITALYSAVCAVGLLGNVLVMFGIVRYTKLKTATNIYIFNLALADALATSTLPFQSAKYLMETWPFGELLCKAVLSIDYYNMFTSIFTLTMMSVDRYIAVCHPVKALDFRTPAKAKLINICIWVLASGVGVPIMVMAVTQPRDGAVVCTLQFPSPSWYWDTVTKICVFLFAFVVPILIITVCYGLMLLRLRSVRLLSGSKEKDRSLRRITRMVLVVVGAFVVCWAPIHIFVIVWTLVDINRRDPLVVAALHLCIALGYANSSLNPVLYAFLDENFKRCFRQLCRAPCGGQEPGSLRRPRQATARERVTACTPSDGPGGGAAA

A word on the IC50: it is the midpoint of a concentration-inhibition curve. High values mean lower potency, low ones higher potency. Turning to `CN1CC[C@]2(c3cccc(O)c3)C[C@H]1Cc1[nH]c3ccccc3c12`, the IC50 in test [1] worked out at 393 nM; in test [2], 5.6 nM; in test [3], 14.2 nM; in [4], 2350 nM. In addition, the Ratio in test [5] was determined as 6.
A word on the inhibition: it is the relative decrease from the control value, in per cent. Higher therefore signals a response far below the control. In the case of `COc1ccc2c3c([nH]c2c1)C[C@@H]1C[C@@]3(c2cccc(O)c2)CCN1C`, the IC50 in test [1] amounted to 49 nM; in [2] it was 3.7 nM; in test [6], 66.4 nM; in test [8] it was 1160 nM. In addition, the inhibition in test [7] stood at 38%. The values for the Ratio in test [9] and in [5] were 314 and above 612, respectively.
For `CN1CCC2(c3cccc(O)c3)CC(=O)CC1C2` (stereo not given), the Ratio in test [9] worked out at 4.46.
Take `COc1cccc2c3c([nH]c12)CC1CC3(c2cccc(O)c2)CCN1C` (racemic) [listing 1 of 2 here]: the IC50 in test [1] came to 270 nM; in test [2], 8.7 nM; in test [6], 28.8 nM; in test [8], 3960 nM; in test [4] it was 1950 nM.
Turning to `CN1CCC2(c3ccccc3)CC1Cc1[nH]c3ccccc3c12` (racemic), the IC50 is 1970 nM in test [2] and above 10000 nM in [8]. The Ratio in [9] stood at 5.08.
With `COc1ccc2c3c([nH]c2c1)CC1CC3(c2cccc(O)c2)CCN1C` (racemic), the half-maximal inhibitory concentration (IC50) in test [1] was 118 nM; in [2], 6.3 nM; in [6], 48.4 nM; in test [8], above 1000 nM; in test [4], 862 nM. For the same compound, the values for the Ratio in test [9] and in test [5] were above 159 and 7.3, respectively.
`COc1ccc2[nH]c3c(c2c1)C1(c2cccc(O)c2)CCN(C)C(C3)C1` (racemic) [listing 1 of 2 here]: the IC50 was 4370 nM in test [1]; 90.1 nM in test [2]; 24.2 nM in [6]; above 1000 nM in [8]; 6770 nM in [4].
Take `CN1CCC2(c3cccc(O)c3)CC(=O)CC1C2` (racemic): the Ratio in test [9] came out at 2.81.
With `COc1ccc2[nH]c3c(c2c1)C1(c2cccc(O)c2)CCN(C)C(C3)C1` (racemic) [listing 2 of 2 here], the figures for the Ratio in test [9] and in [5] were 11.1 and 1.5, respectively.
As to `COc1cccc2c3c([nH]c12)CC1CC3(c2cccc(O)c2)CCN1C` (racemic) [listing 2 of 2 here], the Ratio in test [9] turned out to be 455; in [5] it was 7.2.
With `COc1cccc2c3c([nH]c12)CC1CC3(c2cccc(O)c2)CCN1C` (single isomer, unassigned; (-)) [listing 1 of 2 here], the IC50 in test [1] is 165 nM; in test [2], 4.4 nM; in test [6] it was 29.4 nM; in [8], 1770 nM; in test [4], 2890 nM.
Take `COc1cccc2c3c([nH]c12)CC1CC3(c2cccc(O)c2)CCN1C` (single isomer, unassigned; (-)) [listing 2 of 2 here]: the results for the Ratio in [9] and in test [5] were 402 and 17.5, respectively.
As for `COc1ccc2[nH]c3c(c2c1)C1(c2cccc(O)c2)CCN(C)C(C3)C1` (stereo in doubt; (-)-11) [listing 1 of 2 here], the IC50 is 144 nM in test [2], 474 nM in test [6], above 2500 nM in test [8] and 25900 nM in test [4].
In [10], `COc1ccc2[nH]c3c(c2c1)C1(c2cccc(O)c2)CCN(C)C(C3)C1` (stereo in doubt; (-)-11) [listing 2 of 2 here] had an inhibition of 0%. Also, the Ratio in test [9] turned out to be 17.4.
Turning to `CC(C)C[C@@H](NC(=O)[C@H](Cc1ccccc1)NC(=O)CNC(=O)[C@@H](C)NC(=O)[C@@H](N)Cc1ccc(O)cc1)C(=O)O` [DADLE], the IC50 in [8] is 4400 nM.
In the case of `C=CCN1C[C@H](C)N([C@H](c2ccc(C(=O)N(CC)CC)cc2)c2cccc(OC)c2)C[C@H]1C` [SNC-80], the values for the IC50 in test [6], in test [8] and in [4] were 2470 nM, above 1000 nM and 5460 nM, respectively.
